From ChEMBL document CHEMBL1157072 (Bioorg Med Chem, 2010) come the findings set out here.

In brackets after ≈: the same amount, converted by molar mass.

The test system of data set [1] is Staphylococcus aureus. Put plainly: microbe, parasite or virus in culture. Conditions: isolate d20A1.
Data set [2] deals with Staphylococcus aureus. Briefly: Antibacterial activity against Staphylococcus aureus NCTC 8325 after 16 to 20 hrs by broth microdilution method. It counts as functional. In short, it runs like this:
(§1)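 Broth microdilution in cation-adjusted Mueller Hinton broth. Compounds were serially diluted twofold in DMSO at 50-fold final strength (2% DMSO final). The inoculum was 1 × 10^4 cells per well. Plates were incubated at 37 °C for 16–20 h, and growth was read as absorbance at 600 nm.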

Data set [3] has as its system Staphylococcus aureus. Briefly: Upregulation of conventional hypothetical protein mRNA expression in MBX-1090-resistant Staphylococcus aureus isolate d20A1 at 0.4 ug/ml by RT-PCR analysis relative to wild type. It counts as functional.
For data set [4], the system named is Staphylococcus aureus. Briefly: Antibacterial activity against Staphylococcus aureus NCTC 8325 carrying expression vector pG154 after 16 to 20 hrs by broth microdilution method in presence of anhydrous tetracycline. It counts as functional. Summed up:
(§2)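 Broth microdilution in cation-adjusted MHB containing anhydrous tetracycline at 100 ng/ml final to induce the pG154 expression vector. Twofold DMSO compound dilutions were used (2% DMSO final) with 1 × 10^4 cells per well. Incubation was 37 °C for 16–20 h, and absorbance was read at 600 nm.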

Data set [5] concerns Staphylococcus aureus. Briefly: Downregulation of protein A gene expression in MBX-1090-resistant Staphylococcus aureus isolate d20A1 at 0.4 ug/ml by RT-PCR analysis relative to wild type. It counts as functional.
Data set [6] concerns Staphylococcus aureus. Put plainly: Antibacterial activity against Staphylococcus aureus NCTC 8325 harboring genetic deletion of mepRA gene and carrying expression vector pG154 after 16 to 20 hrs by broth microdilution method. Format: functional. Summed up: as §1
Data set [7] deals with Staphylococcus aureus. Put plainly: Antibacterial activity against Staphylococcus aureus NCTC 8325 harboring genetic deletion of mepRA gene after 16 to 20 hrs by broth microdilution method. It counts as functional. Summed up: as §1
A short description of data set [8]: Dissociation constant, pKa of the compound. Format: physicochemical.
In data set [9] the test system is Staphylococcus aureus. Briefly: Modulation of ribD gene expression in MBX-1090-resistant Staphylococcus aureus isolate d20A1 at 0.4 ug/ml by RT-PCR analysis relative to wild type. It counts as functional.
The subject of data set [10] is Staphylococcus aureus. Put plainly: Antibacterial activity against Staphylococcus aureus NCTC 8325 carrying expression vector pG154 after 16 to 20 hrs by broth microdilution method. Format: functional. Summed up: as §1
In data set [11] the test system is Staphylococcus aureus. Put plainly: Antibacterial activity against Staphylococcus aureus NCTC 8325 harboring genetic deletion of mepRA gene and carrying expression vector pG154 with mepA gene after 16 to 20 hrs by broth microdilution method in presence of anhydrous tetracycline. Format: functional. Summed up:
as §2

The subject of data set [12] is Staphylococcus aureus. Put plainly: Antibacterial activity against Staphylococcus aureus NCTC 8325 harboring genetic deletion of mepRA gene and carrying expression vector pG154 after 16 to 20 hrs by broth microdilution method in presence of anhydrous tetracycline. It counts as functional. Summed up:
as §2

The test system of data set [13] is Staphylococcus aureus. Briefly: Antibacterial activity against Staphylococcus aureus NCTC 8325 harboring genetic deletion of mepR gene after 16 to 20 hrs by broth microdilution method. Format: functional. In short, it runs like this:
as §1

The test system of data set [14] is Staphylococcus aureus. Put plainly: Modulation of ribH gene expression in MBX-1090-resistant Staphylococcus aureus isolate d20A1 at 0.4 ug/ml by RT-PCR analysis relative to wild type. It counts as functional.
Data set [15] relates to Staphylococcus aureus. Briefly: Upregulation of mepB gene expression in MBX-1090-resistant Staphylococcus aureus isolate d20A1 at 0.4 ug/ml by RT-PCR analysis relative to wild type. Format: functional.
Data set [16] has as its system Staphylococcus aureus. Put plainly: Antibacterial activity against Staphylococcus aureus NCTC 8325 carrying expression vector pG154 with mepA gene after 16 to 20 hrs by broth microdilution method. It counts as functional. In short, it runs like this:
as §1

For data set [17], the system named is Staphylococcus aureus. Put plainly: Antibacterial activity against Staphylococcus aureus NCTC 8325 carrying expression vector pG154 with mepA gene after 16 to 20 hrs by broth microdilution method in presence of anhydrous tetracycline. It counts as functional. Summed up: as §2
Data set [18] has as its system Staphylococcus aureus. Briefly: Upregulation of mepA gene expression in MBX-1090-resistant Staphylococcus aureus isolate d20A1 at 0.4 ug/ml by RT-PCR analysis relative to wild type. It counts as functional.
The test system of data set [19] is Staphylococcus aureus. Briefly: Modulation of ribE gene expression in MBX-1090-resistant Staphylococcus aureus isolate d20A1 at 0.4 ug/ml by RT-PCR analysis relative to wild type. Format: functional.
The subject of data set [20] is Staphylococcus aureus. Put plainly: Modulation of ribA gene expression in MBX-1090-resistant Staphylococcus aureus isolate d20A1 at 0.4 ug/ml by RT-PCR analysis relative to wild type. It counts as functional.
Data set [21] relates to Staphylococcus aureus. Put plainly: Antibacterial activity against Staphylococcus aureus NCTC 8325 after 16 to 20 hrs by broth microdilution method in presence of efflux pump inhibitor reserpine. It counts as functional. Summed up: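 Broth microdilution in cation-adjusted MHB with reserpine at 20 µg/ml final in the medium as efflux inhibitor. Twofold DMSO dilutions were made (2% DMSO final) with 1 × 10^4 cells per well. Incubation was 37 °C for 16–20 h, with growth read at 600 nm.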

In data set [22] the test system is Staphylococcus aureus. Briefly: Antibacterial activity against Staphylococcus aureus NCTC 8325 harboring genetic deletion of mepRA gene and carrying expression vector pG154 with mepA gene after 16 to 20 hrs by broth microdilution method. It counts as functional. Summed up: as §1
Data set [23] can be described thus: Selectivity ratio of MIC for MBX-1090-resistant Staphylococcus aureus isolate d20A1 to MIC for Staphylococcus aureus NCTC 8325. Format: functional. Summed up:
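Ratio of resistant-mutant MIC to NCTC 8325 MIC. Both MICs came from broth microdilution in cation-adjusted MHB with 2% DMSO final and 1 × 10^4 cells per well, incubated at 37 °C for 16–20 h and read at 600 nm.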

In the case of `CC1(C)S[C@@H]2[C@H](NC(=O)[C@H](N)c3ccccc3)C(=O)N2[C@H]1C(=O)O` [AMPICILLIN], the MIC in [1] and in data set [2] was 0.0625 µg/mL (≈ 0.179 µM) in each case.

As for `O=C(N[C@H](CO)[C@H](O)c1ccc([N+](=O)[O-])cc1)C(Cl)Cl` [CHLORAMPHENICOL], the MIC in [1] and in [2] was 8 µg/mL (≈ 24.8 µM) in each case.

As to `CN[C@@H]1[C@H](O)[C@H](NC)[C@H]2O[C@@]3(O)C(=O)C[C@@H](C)O[C@H]3O[C@@H]2[C@H]1O` [SPECTINOMYCIN], the MIC in data set [1] and in data set [2] was 128 µg/mL (≈ 385 µM) in each case.

Take `Cc1onc(-c2ccccc2)c1C(=O)N[C@@H]1C(=O)N2[C@@H]1SC(C)(C)[C@@H]2C(=O)O` [OXACILLIN]: the MIC in data set [1] and in data set [2] was 0.125 µg/mL (≈ 0.311 µM) each time.

As for `c1cc2cc(-c3ccc(-c4cc5ccc(C6=NCCN6)cc5[nH]4)cc3)[nH]c2cc1C1=NCCN1`, the “fold change (FC)” value was 6.8 in data set [3]; 3.1 in data set [5]; 1.3 in data set [9]; 2.1 in data set [14]; 4.2 in data set [15]; 8.7 in [18]. For the same molecule, the “fold change (FC)” value in [19] and in data set [20] was 1.2 in each case. The MIC in data set [4] stood at 1 µg/mL; in data set [6], 0.5 µg/mL (≈ 1.12 µM); in data set [7], 0.5 µg/mL (≈ 1.12 µM); in data set [10], 0.5 µg/mL (≈ 1.12 µM); in data set [11], 8 µg/mL; in [12], 0.5 µg/mL. Besides, the MIC in data set [13] stood at 0.25 µg/mL (≈ 0.562 µM); in data set [1], 0.5 µg/mL (≈ 1.12 µM); in data set [16], 0.5 µg/mL (≈ 1.12 µM); in data set [17], 0.25 µg/mL; in [2], 0.25 µg/mL (≈ 0.562 µM); in [21], 0.125 µg/mL. Further, the MIC in [22] was determined as 0.25 µg/mL (≈ 0.562 µM). The pKa in [8] stood at 9.6.

Turning to GENTAMICIN, in data set [2], the MIC was found to be 0.25 µg/mL.

For the molecule `CN[C@@H]1[C@H](O[C@H]2[C@H](O[C@H]3[C@H](O)[C@@H](O)[C@H](N=C(N)N)[C@@H](O)[C@@H]3N=C(N)N)O[C@@H](C)[C@]2(O)C=O)O[C@@H](CO)[C@H](O)[C@H]1O` [STREPTOMYCIN], the results for the MIC in data set [1] and in data set [2] were 128 µg/mL (≈ 220 µM) and 32 µg/mL (≈ 55 µM), respectively. Moreover, the Selectivity ratio in [23] was 4.

`NC[C@H]1O[C@H](O[C@H]2[C@H](O)[C@@H](O[C@H]3O[C@H](CO)[C@@H](O)[C@H](N)[C@H]3O)[C@H](N)C[C@@H]2N)[C@H](O)[C@@H](O)[C@@H]1O` [KANAMYCIN]: the MIC in [1] stood at 8 µg/mL (≈ 16.5 µM); in [2] it was 2 µg/mL (≈ 4.13 µM). Besides, the Selectivity ratio in [23] is 4.

As to `CN(C)[C@@H]1C(O)=C(C(N)=O)C(=O)[C@@]2(O)C(O)=C3C(=O)c4c(O)cccc4[C@@](C)(O)[C@H]3C[C@@H]12` [TETRACYCLINE], the MIC in [1] and in data set [2] was 0.5 µg/mL (≈ 1.13 µM) each time.

On to `C/C(=C\C(=O)OCCCCCCCCC(=O)O)C[C@@H]1OC[C@H](C[C@@H]2O[C@H]2[C@@H](C)[C@H](C)O)[C@@H](O)[C@H]1O` [MUPIROCIN], for which the MIC in [1] and in data set [2] was 0.0312 µg/mL (≈ 0.0624 µM) in each case.

In the case of `CC1(C)S[C@@H]2[C@H](NC(=O)C(C(=O)O)c3ccccc3)C(=O)N2[C@H]1C(=O)O` (stereo partly drawn) [CARBENICILLIN], the MIC in data set [1] and in data set [2] was 0.0625 µg/mL (≈ 0.165 µM) each time.
